Source: ChEMBL document CHEMBL1154866, “Lanostane triterpenes from the fruiting bodies of Ganoderma lucidum and their inhibitory effects on adipocyte differentiation in 3T3-L1 Cells” (J Nat Prod, 2010)

Experiments:
3T3-L1 [1] = assay: Inhibition of adipocytes differentiation in mouse 3T3L1 cells assessed as lipid accumulation at 40 ug/ml after 8 days by Oil red O staining relative to control; assay type: functional; conditions: 3T3-L1, 192 h
Procedure, shortened: (§1)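 Differentiation induced 2 days post-confluence with DEX, 0.5 mM IBMX and insulin in DMEM/10% FBS for 2 days, then DMEM/FBS/insulin refreshed every 2 days. Sample added every 2 days for 8 days (40 µg/mL, or 5–40 µg/mL series). Day 8: PBS wash, 4% formaldehyde fixation, oil red O 30 min, dye eluted with 2-propanol, A510 versus untreated control. Mean ± SD, n=3.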

3T3-L1 [2] = assay: Cytotoxicity against mouse 3T3L1 cells at 80 ug/ml after 2 days by MTT assay; assay type: cell-based; conditions: 3t3-l1, 48 h
Procedure, shortened: (§2)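 3T3-L1 preadipocytes seeded at 1 × 10^4 cells/well in DMEM + 10% bovine calf serum, 37 °C, 5% CO2. After 24 h, vehicle or sample (10 to 80 µg/mL) added in serum-free DMEM. After a further 24 h, MTT added for 2 h. Formazan dissolved in DMSO, OD read at 570 nm.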

3T3-L1 [3] = assay: Cytotoxicity against mouse 3T3L1 cells at 40 ug/ml after 2 days by MTT assay; assay type: cell-based; conditions: 3t3-l1, 48 h; procedure, shortened: as §2
[4] = molecular target: T1, Glycerol-3-phosphate dehydrogenase [NAD(+)], cytoplasmic (Mus musculus) (UniProt P13707); assay: Inhibition of GPDH in mouse 3T3L1 cells assessed as reduction of NADH oxidation rate at 40 ug/ml; assay type: cell-based; set-up: scale not given: the % may be the effect or the level left; conditions: 3T3-L1
T1 sequence (whole entry): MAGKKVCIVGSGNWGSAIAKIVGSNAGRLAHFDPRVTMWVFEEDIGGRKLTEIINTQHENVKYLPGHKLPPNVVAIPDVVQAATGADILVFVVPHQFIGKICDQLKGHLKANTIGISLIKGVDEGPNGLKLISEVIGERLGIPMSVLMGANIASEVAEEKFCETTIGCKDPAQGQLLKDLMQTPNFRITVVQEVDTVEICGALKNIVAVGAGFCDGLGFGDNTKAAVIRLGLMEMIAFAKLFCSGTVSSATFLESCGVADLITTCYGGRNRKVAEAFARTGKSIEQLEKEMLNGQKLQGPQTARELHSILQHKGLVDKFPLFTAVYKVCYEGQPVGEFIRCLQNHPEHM
Procedure, shortened: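 Preadipocytes kept in DMEM/10% BCS; induced 2 days post-confluence with DEX, 0.5 mM IBMX and insulin in DMEM/10% FBS, then DMEM/FBS/insulin. Treated every 2 days (5–40 µg/mL) to day 8. Cells collected in extraction buffer and spun 12 000 rpm, 5 min, 4 °C. Supernatant A340 decline over 5 min gives NADH oxidation with dihydroxyacetone phosphate, as units per mg protein (Bradford). Mean ± SD, n=3.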

3T3-L1 [5] = assay: Inhibition of adipocytes differentiation in mouse 3T3L1 cells assessed as lipid accumulation after 8 days by Oil red O staining relative to control; assay type: functional, cell-based; procedure, shortened: as §1
3T3-L1 [6] = assay: Inhibition of adipocytes differentiation in mouse 3T3L1 cells assessed as lipid accumulation at 5 to 40 ug/ml after 8 days by Oil red O staining relative to control; assay type: functional; procedure, shortened: as §1

CCCCOC(=O)C(C)CC(=O)C[C@@H](C)[C@H]1C[C@H](O)[C@@]2(C)C3=C(C(=O)C[C@]12C)[C@@]1(C)CCC(=O)C(C)(C)[C@@H]1C[C@@H]3O (some centres undefined) [BUTYL GANODERATE A]
inhibition at 40 µg/mL (3T3-L1 [1]): 22% | Activity (3T3-L1 [2]): Toxic | Activity (3T3-L1 [3]): Non-toxic

CCCCOC(=O)[C@H](C)CC(=O)C[C@@H](C)[C@H]1CC(=O)[C@@]2(C)C3=C(C(=O)C[C@]12C)[C@@]1(C)CC[C@H](O)C(C)(C)[C@@H]1C[C@@H]3O [BUTYL GANODERATE B]
inhibition at 40 µg/mL (3T3-L1 [1]): 22% | Activity (3T3-L1 [3]): Non-toxic

CCCCOC(=O)CC[C@@H](C)[C@H]1CC(=O)[C@@]2(C)C3=C(C(=O)C[C@]12C)[C@@]1(C)CCC(=O)C(C)(C)[C@@H]1C[C@@H]3O [BUTYL LUCIDENATE A]
inhibition at 40 µg/mL (3T3-L1 [1]): 22% | Activity (3T3-L1 [2]): Toxic | Activity (3T3-L1 [3]): Non-toxic

CCCCOC(=O)CC[C@@H](C)[C@H]1CC(=O)[C@@]2(C)C3=C(C(=O)C[C@]12C)[C@@]1(C)CC[C@H](O)C(C)(C)[C@@H]1C[C@@H]3O [BUTYL LUCIDENATE N]
Activity [4]: > 80% | inhibition at 40 µg/mL (3T3-L1 [1]): 56% | inhibition (3T3-L1 [5]): Dose-dependent effect | Activity (3T3-L1 [3]): Non-toxic | inhibition (INH) (3T3-L1 [6]): 56%

C[C@H](CC(=O)C[C@@H](C)[C@H]1C[C@H](O)[C@@]2(C)C3=C(C(=O)C[C@]12C)[C@@]1(C)CCC(=O)C(C)(C)[C@@H]1C[C@@H]3O)C(=O)O [GANODERIC ACID A]
inhibition at 40 µg/mL (3T3-L1 [1]): 22% | Activity (3T3-L1 [3]): Non-toxic

CC(CC(=O)C[C@@H](C)[C@H]1CC(=O)[C@@]2(C)C3=C(C(=O)C[C@]12C)[C@@]1(C)CC[C@H](O)C(C)(C)[C@@H]1C[C@@H]3O)C(=O)O (some centres undefined) [GANODERIC ACID B]
inhibition at 40 µg/mL (3T3-L1 [1]): 22% | Activity (3T3-L1 [3]): Non-toxic

C[C@H](CC(=O)C[C@@H](C)[C@H]1CC(=O)[C@@]2(C)C3=C(C(=O)C[C@]12C)[C@@]1(C)CCC(=O)C(C)(C)[C@@H]1CC3=O)C(=O)O [GANODERIC ACID E]
inhibition at 40 µg/mL (3T3-L1 [1]): 22% | Activity (3T3-L1 [3]): Non-toxic

CC(CC(=O)C[C@@H](C)[C@H]1C[C@H](O)[C@@]2(C)C3=C(C(=O)C[C@]12C)[C@@]1(C)CCC(=O)C(C)(C)[C@@H]1CC3)C(=O)O (some centres undefined) [GANOLUCIDIC ACID A]
inhibition at 40 µg/mL (3T3-L1 [1]): 22% | Activity (3T3-L1 [2]): Toxic | Activity (3T3-L1 [3]): Non-toxic

C[C@H](CCC(=O)O)[C@H]1CC(=O)[C@@]2(C)C3=C(C(=O)C[C@]12C)[C@@]1(C)CC[C@H](O)C(C)(C)[C@@H]1C[C@@H]3O [LUCIDENIC ACID N]
inhibition at 40 µg/mL (3T3-L1 [1]): 22% | Activity (3T3-L1 [3]): Non-toxic

COC(=O)C(C)CC(=O)C[C@@H](C)[C@H]1C[C@H](O)[C@@]2(C)C3=C(C(=O)C[C@]12C)[C@@]1(C)CCC(=O)C(C)(C)[C@@H]1C[C@@H]3O (some centres undefined) [METHYL GANODERATE A]
inhibition at 40 µg/mL (3T3-L1 [1]): 22% | Activity (3T3-L1 [2]): Toxic | Activity (3T3-L1 [3]): Non-toxic

COC(=O)C(C)CC(=O)C[C@@H](C)[C@H]1CC(=O)[C@@]2(C)C3=C(C(=O)C[C@]12C)[C@@]1(C)CC[C@H](O)C(C)(C)[C@@H]1C[C@@H]3O (some centres undefined) [METHYL GANODERATE B]
inhibition at 40 µg/mL (3T3-L1 [1]): 22% | Activity (3T3-L1 [3]): Non-toxic

COC(=O)C(C)CC(=O)C[C@@H](C)[C@H]1CC(=O)[C@@]2(C)C3=C(C(=O)C[C@]12C)[C@@]1(C)CCC(=O)C(C)(C)[C@@H]1C[C@@H]3O (some centres undefined) [METHYL GANODERATE D]
inhibition at 40 µg/mL (3T3-L1 [1]): 22% | Activity (3T3-L1 [3]): Non-toxic

COC(=O)C(C)CC(=O)C[C@@H](C)[C@H]1CC(=O)[C@@]2(C)C3=C(C(=O)C[C@]12C)[C@@]1(C)CCC(=O)C(C)(C)[C@@H]1CC3=O (some centres undefined) [METHYL GANODERATE E]
inhibition at 40 µg/mL (3T3-L1 [1]): 22% | Activity (3T3-L1 [3]): Non-toxic

COC(=O)C(C)CC(=O)C[C@@H](C)[C@H]1CC(=O)[C@@]2(C)C3=C(C(=O)[C@@H](OC(C)=O)[C@]12C)[C@@]1(C)CC[C@H](O)C(C)(C)[C@@H]1CC3=O (some centres undefined) [METHYL GANODERATE H]
inhibition at 40 µg/mL (3T3-L1 [1]): 22% | Activity (3T3-L1 [3]): Non-toxic

COC(=O)CC[C@@H](C)[C@H]1CC(=O)[C@@]2(C)C3=C(C(=O)C[C@]12C)[C@@]1(C)CCC(=O)C(C)(C)[C@@H]1C[C@@H]3O [METHYL LUCIDENATE A]
inhibition at 40 µg/mL (3T3-L1 [1]): 22% | Activity (3T3-L1 [2]): Toxic | Activity (3T3-L1 [3]): Non-toxic

COC(=O)CC[C@@H](C)[C@H]1CC(=O)[C@@]2(C)C3=C(C(=O)[C@@H](OC(C)=O)[C@]12C)[C@@]1(C)CC[C@H](O)C(C)(C)[C@@H]1CC3=O [METHYL LUCIDENATE E2]
inhibition at 40 µg/mL (3T3-L1 [1]): 22% | Activity (3T3-L1 [3]): Non-toxic

COC(=O)CC[C@@H](C)[C@H]1CC(=O)[C@@]2(C)C3=C(C(=O)C[C@]12C)[C@@]1(C)CCC(=O)C(C)(C)[C@@H]1CC3=O [METHYL LUCIDENATE F]
inhibition at 40 µg/mL (3T3-L1 [1]): 22% | Activity (3T3-L1 [3]): Non-toxic

COC(=O)CC[C@@H](C)[C@H]1CC(=O)[C@@]2(C)C3=C(C(=O)[C@@H](OC(C)=O)[C@]12C)[C@@]1(C)CC[C@H](O)C(C)(C)[C@@H]1C[C@@H]3O [METHYL LUCIDENATE P]
inhibition at 40 µg/mL (3T3-L1 [1]): 22% | Activity (3T3-L1 [3]): Non-toxic
